# Data as given in ChEMBL document CHEMBL1250448, “Inhibitor hijacking of Akt activation” (Nat Chem Biol, 2009).
# Columns and labels:
# [1] = biological target: Casein kinase I isoform gamma-2 (Homo sapiens) (UniProt P78368); assay: Inhibition of CSNK1G2 at 1 uM in presence of 10 uM ATP by Select Screen kinase assay relative to untreated control
# How it was run: (§1)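 Single-point screen at 1 μM against a panel of 220 purified kinases, run by Invitrogen staff as a SelectScreen profiling service. Read-out is percent inhibition of kinase activity.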
# [2] = biological target: T1, Inhibitor of nuclear factor kappa-B kinase subunit beta (Homo sapiens) (UniProt O14920); assay: Inhibition of IKBKB at 1 uM in presence of 10 uM ATP by Select Screen kinase assay relative to untreated control
# T1 sequence (whole entry): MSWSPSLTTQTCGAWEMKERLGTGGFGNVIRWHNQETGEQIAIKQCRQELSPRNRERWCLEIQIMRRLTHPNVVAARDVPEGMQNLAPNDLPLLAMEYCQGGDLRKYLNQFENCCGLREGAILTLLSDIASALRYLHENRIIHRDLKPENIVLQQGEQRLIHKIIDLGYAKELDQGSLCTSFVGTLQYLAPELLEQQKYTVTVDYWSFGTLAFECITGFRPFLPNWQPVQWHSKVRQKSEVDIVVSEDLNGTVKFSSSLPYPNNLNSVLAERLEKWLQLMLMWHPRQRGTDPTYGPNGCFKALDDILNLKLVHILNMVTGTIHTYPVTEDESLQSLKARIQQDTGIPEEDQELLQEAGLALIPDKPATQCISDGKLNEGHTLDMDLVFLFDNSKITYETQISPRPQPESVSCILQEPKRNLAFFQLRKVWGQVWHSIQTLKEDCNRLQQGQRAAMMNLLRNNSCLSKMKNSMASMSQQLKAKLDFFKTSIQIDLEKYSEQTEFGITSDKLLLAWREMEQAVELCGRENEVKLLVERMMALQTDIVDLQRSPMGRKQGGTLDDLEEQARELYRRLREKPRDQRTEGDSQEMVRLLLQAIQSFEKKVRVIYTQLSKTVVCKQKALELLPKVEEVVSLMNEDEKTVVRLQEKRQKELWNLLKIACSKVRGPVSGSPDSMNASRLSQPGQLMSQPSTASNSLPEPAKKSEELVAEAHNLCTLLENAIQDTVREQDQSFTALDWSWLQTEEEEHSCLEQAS
# How it was run: (§2)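 Single-concentration profiling at 1 μM against a panel of 220 purified kinases, run as an outsourced SelectScreen kinase profiling service. Activity is expressed as percent inhibition.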
# [3] = biological target: Mitogen-activated protein kinase kinase kinase 9 (Homo sapiens) (UniProt P80192); assay: Inhibition of MAP3K9 at 1 uM in presence of 100 uM ATP by Select Screen kinase assay relative to untreated control; how it was run: as §2
# [4] = test system: Platelet-derived growth factor receptor alpha (Homo sapiens), P16234 [D842V]; assay: Inhibition of PDGFRalpha D842V mutant at 1 uM in presence of 10 uM ATP by Select Screen kinase assay relative to untreated control
# Sequence of Platelet-derived growth factor receptor alpha (Homo sapiens), P16234 [D842V] (P16234 whole entry D842V): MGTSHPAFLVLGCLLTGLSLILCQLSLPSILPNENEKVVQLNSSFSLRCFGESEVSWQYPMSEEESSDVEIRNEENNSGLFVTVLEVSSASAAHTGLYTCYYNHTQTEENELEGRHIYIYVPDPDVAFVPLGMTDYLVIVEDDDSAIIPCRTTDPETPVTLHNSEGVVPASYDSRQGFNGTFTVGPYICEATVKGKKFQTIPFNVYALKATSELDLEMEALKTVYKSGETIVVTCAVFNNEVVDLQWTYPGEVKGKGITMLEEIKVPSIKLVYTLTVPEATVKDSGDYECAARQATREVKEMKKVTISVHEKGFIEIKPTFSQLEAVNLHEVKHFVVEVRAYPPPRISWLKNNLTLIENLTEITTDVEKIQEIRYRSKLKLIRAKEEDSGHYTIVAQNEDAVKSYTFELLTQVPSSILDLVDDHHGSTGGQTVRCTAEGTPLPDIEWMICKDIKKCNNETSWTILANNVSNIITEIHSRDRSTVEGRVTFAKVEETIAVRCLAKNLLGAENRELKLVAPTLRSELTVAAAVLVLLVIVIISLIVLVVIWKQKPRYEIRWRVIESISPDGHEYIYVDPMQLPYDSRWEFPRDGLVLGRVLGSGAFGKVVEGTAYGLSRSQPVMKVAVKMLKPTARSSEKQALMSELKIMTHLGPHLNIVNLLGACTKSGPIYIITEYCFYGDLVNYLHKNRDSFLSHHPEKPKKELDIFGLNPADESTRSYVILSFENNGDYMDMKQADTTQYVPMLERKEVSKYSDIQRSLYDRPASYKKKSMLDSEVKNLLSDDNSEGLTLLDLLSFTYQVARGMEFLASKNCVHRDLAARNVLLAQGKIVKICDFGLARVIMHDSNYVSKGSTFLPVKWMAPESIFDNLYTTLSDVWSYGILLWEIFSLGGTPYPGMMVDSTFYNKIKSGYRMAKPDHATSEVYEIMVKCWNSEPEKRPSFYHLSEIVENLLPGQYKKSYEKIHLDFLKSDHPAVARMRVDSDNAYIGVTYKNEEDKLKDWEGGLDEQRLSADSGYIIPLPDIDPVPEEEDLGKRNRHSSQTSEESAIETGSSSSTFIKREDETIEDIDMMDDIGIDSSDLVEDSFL
# How it was run: (§3)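 Commercial SelectScreen profiling panel of 220 purified kinases. Each kinase was tested at a single inhibitor concentration of 1 μM, and activity was expressed as percent inhibition.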
# [5] = biological target: Insulin-like growth factor 1 receptor (Homo sapiens) (UniProt P08069); assay: Inhibition of IGF1R at 1 uM in presence of 10 uM ATP by Select Screen kinase assay relative to untreated control; how it was run: as §2
# [6] = biological target: T2, Ephrin type-A receptor 8 (Homo sapiens) (UniProt P29322); assay: Inhibition of EPHA8 at 1 uM in presence of 10 uM ATP by Select Screen kinase assay relative to untreated control; how it was run: as §1
# T2 sequence (whole entry): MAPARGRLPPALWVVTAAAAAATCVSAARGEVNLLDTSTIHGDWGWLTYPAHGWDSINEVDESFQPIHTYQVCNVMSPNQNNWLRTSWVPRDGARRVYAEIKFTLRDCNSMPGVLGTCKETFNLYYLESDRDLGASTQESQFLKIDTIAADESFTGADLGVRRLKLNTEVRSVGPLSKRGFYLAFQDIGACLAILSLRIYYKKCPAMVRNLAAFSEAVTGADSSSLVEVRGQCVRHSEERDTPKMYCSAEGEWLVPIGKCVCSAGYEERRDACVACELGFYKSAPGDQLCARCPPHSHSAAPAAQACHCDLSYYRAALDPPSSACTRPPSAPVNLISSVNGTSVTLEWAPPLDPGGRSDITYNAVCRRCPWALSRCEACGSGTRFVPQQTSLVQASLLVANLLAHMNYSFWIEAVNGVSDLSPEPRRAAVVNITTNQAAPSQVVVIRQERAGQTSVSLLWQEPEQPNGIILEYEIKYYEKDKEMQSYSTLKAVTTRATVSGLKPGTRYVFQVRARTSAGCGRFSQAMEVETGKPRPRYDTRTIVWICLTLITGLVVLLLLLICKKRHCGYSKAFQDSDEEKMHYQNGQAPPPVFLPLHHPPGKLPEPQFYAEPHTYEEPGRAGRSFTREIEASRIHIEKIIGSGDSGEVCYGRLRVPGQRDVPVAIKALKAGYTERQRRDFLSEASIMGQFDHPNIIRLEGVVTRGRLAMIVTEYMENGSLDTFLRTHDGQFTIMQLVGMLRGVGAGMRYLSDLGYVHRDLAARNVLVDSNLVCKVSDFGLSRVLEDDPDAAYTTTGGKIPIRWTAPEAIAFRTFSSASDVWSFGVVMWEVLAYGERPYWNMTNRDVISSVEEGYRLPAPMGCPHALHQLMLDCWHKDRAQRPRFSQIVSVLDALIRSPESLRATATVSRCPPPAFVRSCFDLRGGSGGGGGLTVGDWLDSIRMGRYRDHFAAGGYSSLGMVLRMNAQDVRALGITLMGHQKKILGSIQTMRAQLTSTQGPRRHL
# [7] = biological target: Mitogen-activated protein kinase kinase kinase 8 (Homo sapiens) (UniProt P41279); assay: Inhibition of MAP3K8 at 1 uM in presence of 100 uM ATP by Select Screen kinase assay relative to untreated control; how it was run: as §2
# [8] = biological target: PAS domain-containing serine/threonine-protein kinase (Homo sapiens) (UniProt Q96RG2); assay: Inhibition of PASK at 1 uM in presence of 10 uM ATP by Select Screen kinase assay relative to untreated control; how it was run: as §3
# [9] = biological target: Serine/threonine-protein kinase B-raf (Homo sapiens) (UniProt P15056); assay: Inhibition of BRAF at 1 uM in presence of 100 uM ATP by Select Screen kinase assay relative to untreated control; how it was run: as §1
# Sequence of Serine/threonine-protein kinase B-raf (Homo sapiens) (P15056 whole entry): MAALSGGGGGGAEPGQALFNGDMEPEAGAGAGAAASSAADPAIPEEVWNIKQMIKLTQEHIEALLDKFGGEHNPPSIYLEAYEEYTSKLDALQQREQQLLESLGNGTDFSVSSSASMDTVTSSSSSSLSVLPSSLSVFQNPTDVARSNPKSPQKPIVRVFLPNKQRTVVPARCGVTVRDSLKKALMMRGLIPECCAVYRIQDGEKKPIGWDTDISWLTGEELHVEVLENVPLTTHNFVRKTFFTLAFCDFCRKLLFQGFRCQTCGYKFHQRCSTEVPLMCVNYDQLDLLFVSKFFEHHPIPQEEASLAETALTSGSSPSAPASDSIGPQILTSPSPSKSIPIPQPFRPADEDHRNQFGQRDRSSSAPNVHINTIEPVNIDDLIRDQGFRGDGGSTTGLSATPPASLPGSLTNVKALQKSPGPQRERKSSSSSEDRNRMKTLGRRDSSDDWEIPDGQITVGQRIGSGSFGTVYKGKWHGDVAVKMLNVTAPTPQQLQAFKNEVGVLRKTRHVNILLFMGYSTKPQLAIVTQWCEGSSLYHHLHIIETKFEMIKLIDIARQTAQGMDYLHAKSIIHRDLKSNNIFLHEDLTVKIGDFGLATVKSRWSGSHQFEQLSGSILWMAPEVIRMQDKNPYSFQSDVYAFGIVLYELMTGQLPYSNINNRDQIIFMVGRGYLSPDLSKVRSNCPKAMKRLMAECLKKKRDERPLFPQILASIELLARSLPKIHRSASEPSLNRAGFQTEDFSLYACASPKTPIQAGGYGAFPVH
# [10] = biological target: Macrophage-stimulating protein receptor (Homo sapiens) (UniProt Q04912); assay: Inhibition of MST1R at 1 uM in presence of 10 uM ATP by Select Screen kinase assay relative to untreated control; how it was run: as §2
# Sequence of Macrophage-stimulating protein receptor (Homo sapiens) (Q04912 25-304 limits assumed): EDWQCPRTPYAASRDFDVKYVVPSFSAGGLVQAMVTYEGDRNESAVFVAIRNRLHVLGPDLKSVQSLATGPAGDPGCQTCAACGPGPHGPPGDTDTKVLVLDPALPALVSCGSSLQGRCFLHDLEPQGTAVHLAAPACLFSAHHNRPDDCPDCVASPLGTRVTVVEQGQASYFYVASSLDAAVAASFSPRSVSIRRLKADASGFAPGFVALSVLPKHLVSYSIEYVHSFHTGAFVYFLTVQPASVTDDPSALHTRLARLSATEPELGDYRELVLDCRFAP
# Sequence of Macrophage-stimulating protein receptor (Homo sapiens) (Q04912 310-1400 limits assumed): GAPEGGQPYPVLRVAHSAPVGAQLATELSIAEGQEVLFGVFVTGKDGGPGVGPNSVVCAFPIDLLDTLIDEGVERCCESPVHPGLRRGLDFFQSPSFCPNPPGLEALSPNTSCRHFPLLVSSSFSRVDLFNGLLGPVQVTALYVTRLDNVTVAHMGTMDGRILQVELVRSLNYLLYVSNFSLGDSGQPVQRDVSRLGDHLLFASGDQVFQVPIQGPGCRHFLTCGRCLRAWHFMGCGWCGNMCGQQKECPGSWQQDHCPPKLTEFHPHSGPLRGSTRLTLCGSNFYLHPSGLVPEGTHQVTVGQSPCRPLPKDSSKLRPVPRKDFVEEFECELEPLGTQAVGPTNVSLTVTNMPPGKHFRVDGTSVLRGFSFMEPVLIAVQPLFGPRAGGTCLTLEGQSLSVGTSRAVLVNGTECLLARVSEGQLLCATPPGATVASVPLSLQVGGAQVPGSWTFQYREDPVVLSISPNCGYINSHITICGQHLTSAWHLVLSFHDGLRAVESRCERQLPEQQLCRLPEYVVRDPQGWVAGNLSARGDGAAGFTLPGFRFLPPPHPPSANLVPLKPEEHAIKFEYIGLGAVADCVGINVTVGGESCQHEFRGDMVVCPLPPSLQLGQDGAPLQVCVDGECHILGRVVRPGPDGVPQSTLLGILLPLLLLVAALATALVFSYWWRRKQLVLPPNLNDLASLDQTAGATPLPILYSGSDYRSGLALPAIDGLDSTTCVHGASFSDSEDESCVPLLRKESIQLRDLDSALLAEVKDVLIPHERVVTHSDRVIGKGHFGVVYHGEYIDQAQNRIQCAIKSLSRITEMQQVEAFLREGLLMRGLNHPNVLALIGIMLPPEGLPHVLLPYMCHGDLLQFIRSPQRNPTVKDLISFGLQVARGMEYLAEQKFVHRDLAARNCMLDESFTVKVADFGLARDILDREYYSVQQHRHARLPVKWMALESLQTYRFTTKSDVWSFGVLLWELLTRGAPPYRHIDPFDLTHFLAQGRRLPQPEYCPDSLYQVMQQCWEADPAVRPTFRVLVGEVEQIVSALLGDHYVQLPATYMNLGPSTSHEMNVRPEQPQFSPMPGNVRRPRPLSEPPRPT
# [11] = biological target: Ephrin type-A receptor 2 (Homo sapiens) (UniProt P29317); assay: Inhibition of EPHA2 at 1 uM in presence of 10 uM ATP by Select Screen kinase assay relative to untreated control; how it was run: as §1
# Sequence of Ephrin type-A receptor 2 (Homo sapiens) (P29317 whole entry): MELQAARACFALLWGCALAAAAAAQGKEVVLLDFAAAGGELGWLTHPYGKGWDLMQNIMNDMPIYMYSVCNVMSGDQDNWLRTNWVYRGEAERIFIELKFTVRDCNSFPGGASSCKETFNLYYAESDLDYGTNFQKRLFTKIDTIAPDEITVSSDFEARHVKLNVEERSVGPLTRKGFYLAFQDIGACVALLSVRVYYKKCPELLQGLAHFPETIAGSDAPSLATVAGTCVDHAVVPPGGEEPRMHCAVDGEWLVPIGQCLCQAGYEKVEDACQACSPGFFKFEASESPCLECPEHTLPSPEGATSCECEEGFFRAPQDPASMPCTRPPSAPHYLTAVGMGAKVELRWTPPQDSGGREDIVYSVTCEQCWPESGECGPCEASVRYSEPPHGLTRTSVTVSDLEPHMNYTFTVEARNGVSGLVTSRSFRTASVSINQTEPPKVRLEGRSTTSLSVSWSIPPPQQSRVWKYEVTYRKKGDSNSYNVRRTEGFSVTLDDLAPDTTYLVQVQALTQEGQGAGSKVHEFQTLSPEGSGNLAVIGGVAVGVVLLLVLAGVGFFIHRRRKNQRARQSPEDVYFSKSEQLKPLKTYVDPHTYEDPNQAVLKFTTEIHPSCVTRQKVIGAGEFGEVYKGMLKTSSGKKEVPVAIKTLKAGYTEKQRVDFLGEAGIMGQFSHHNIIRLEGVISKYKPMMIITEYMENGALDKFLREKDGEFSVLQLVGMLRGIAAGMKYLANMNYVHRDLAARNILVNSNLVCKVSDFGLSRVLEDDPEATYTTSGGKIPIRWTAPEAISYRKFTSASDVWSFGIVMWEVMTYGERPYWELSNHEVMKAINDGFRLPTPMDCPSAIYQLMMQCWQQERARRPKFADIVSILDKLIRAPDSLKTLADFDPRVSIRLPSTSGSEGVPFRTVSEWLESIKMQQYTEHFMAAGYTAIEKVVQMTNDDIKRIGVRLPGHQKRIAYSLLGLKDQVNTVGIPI
# Sequence of Casein kinase I isoform gamma-2 (Homo sapiens) (P78368 whole entry, looked up, canonical isoform): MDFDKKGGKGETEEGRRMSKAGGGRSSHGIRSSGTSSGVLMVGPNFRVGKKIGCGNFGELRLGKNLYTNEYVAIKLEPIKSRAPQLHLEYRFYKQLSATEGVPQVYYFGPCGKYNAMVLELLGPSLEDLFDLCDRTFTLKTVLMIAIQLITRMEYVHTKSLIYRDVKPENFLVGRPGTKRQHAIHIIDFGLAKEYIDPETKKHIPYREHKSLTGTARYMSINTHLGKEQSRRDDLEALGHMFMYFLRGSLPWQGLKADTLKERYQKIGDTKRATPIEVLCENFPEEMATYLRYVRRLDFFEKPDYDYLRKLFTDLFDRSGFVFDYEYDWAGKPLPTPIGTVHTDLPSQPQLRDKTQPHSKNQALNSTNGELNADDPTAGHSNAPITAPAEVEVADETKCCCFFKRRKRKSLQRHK
Structure (SMILES),inhibition [1] [%],inhibition [2] [%],inhibition [3] [%],inhibition [4] [%],inhibition [5] [%],inhibition [6] [%],inhibition [7] [%],inhibition [8] [%],inhibition [9] [%],inhibition [10] [%],inhibition [11] [%]
Cc1n[nH]c2ccc(-c3cncc(OC[C@@H](N)Cc4c[nH]c5ccccc45)c3)cc12,81,11,15,11,5,3,50,36,72,10,8
O=C(NCCCNc1nc(Nc2cccc(NC(=O)N3CCCC3)c2)ncc1I)c1cccs1,15,6,98,106,10,16,54,3,38,17,22
COc1ccccc1N1CCN(c2ncnc3[nH]nc(Br)c23)CC1,12,2,22,2,10,16,17,1,17,-4,24
